The nature of data set [1]: AG014447 concentration in tumour biopsy homogenates. It counts as in vivo, human. Particulars: samples taken 5 hours (24 hr in 3 patients) after administration.
Data set [2] is described as follows: Plasma pharmacokinetics of AG014447. The note with it: for effect of TMZ on pharmacokinetics (interaction): after a single dose or multiple doses. Type of data set: in vivo, human.
Data set [3] deals with PARP. Particulars: most efficacious dose of AG014699 combined with TMZ; cited from earlier work.
Data set [4] relates to DNA strand breaks in PBLs. Briefly: Alkaline Comet assay for DNA strand breaks in PBLs of patients. It counts as in vivo, human. The method, boiled down: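 Alkaline Comet assay (modified Olive method) on peripheral blood mononuclear cells, with slides stained with SYBR gold. Blood was sampled in cycle 1 before, 4 h and 24 h after temozolomide, following a daily 30 min IV infusion of test compound. For each sample, 50 cells from two slides were scored for % tail DNA and Olive tail moment, and means were taken. Readings were averaged by dose cohort (up to 6 patients).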

A short description of data set [5]: Toxicity / dose limiting toxicity in phase I trial. Type of data set: in vivo, human. Particulars: for dose recommended for future studies: combination, x5 every 28 days.
A further data set concerns metastatic melanoma. The note with it: phase II, AG014699 with TMZ, preliminary results; cited from earlier work.
Data set [6] addresses T1, PARP (Homo sapiens, UniProt P09874). The experiment in a line: PARP activity immunoassay in paired tumour biopsies of melanoma patients. Type of data set: in vivo. The method, boiled down:
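Chemonaive melanoma patients (part 2) received PARP inhibitor at PID with temozolomide escalated to at most 200 mg/m2; one extra level used 18 mg/m2 inhibitor plus 200 mg/m2 temozolomide. Paired biopsies were taken at baseline and after the first inhibitor dose (4, 5 or 24 h stated). PAR formation was quantified immunologically ex vivo. Activity was expressed as percentage of the same patient's pre-treatment biopsy.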

The test system of the next data set is advanced solid tumors. Briefly: Tumour response by RECIST in phase I patients. It counts as in vivo, human. The note with it: AG014699 + TMZ. The method, boiled down:
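Patients with advanced solid tumours received a daily 30 min IV infusion of test compound followed by oral temozolomide for 5 consecutive days, repeated every 28 days. Response was assessed by RECIST every 2 cycles, and patients completing 2 cycles were evaluable.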

For the next data set, the system named is SW620 tumours. Particulars: most efficacious dose of AG014699 combined with TMZ; animals bearing SW620 tumours; cited from earlier work.
Data set [7] addresses T1, PARP. The experiment in a line: PARP activity immunoassay ex vivo in peripheral blood lymphocytes. The procedure, abridged:
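Patients with solid tumours (part 1) got one IV dose of PARP inhibitor on day -7, then temozolomide 100 mg/m2/day x5 q28 days with the inhibitor, over 5 escalating dose levels. PBLs were sampled at baseline, end of infusion, 4-6 h and 24 h on days -7, 1 and 4 of cycle 1, plus day 8 at PID. PAR formation was quantified immunologically ex vivo. PID: maximal (≥50%) activity reduction at 24 h, with no gain over the preceding dose.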

The conditions of data set [8]: cited from earlier work.

T1 sequence (P09874 whole entry): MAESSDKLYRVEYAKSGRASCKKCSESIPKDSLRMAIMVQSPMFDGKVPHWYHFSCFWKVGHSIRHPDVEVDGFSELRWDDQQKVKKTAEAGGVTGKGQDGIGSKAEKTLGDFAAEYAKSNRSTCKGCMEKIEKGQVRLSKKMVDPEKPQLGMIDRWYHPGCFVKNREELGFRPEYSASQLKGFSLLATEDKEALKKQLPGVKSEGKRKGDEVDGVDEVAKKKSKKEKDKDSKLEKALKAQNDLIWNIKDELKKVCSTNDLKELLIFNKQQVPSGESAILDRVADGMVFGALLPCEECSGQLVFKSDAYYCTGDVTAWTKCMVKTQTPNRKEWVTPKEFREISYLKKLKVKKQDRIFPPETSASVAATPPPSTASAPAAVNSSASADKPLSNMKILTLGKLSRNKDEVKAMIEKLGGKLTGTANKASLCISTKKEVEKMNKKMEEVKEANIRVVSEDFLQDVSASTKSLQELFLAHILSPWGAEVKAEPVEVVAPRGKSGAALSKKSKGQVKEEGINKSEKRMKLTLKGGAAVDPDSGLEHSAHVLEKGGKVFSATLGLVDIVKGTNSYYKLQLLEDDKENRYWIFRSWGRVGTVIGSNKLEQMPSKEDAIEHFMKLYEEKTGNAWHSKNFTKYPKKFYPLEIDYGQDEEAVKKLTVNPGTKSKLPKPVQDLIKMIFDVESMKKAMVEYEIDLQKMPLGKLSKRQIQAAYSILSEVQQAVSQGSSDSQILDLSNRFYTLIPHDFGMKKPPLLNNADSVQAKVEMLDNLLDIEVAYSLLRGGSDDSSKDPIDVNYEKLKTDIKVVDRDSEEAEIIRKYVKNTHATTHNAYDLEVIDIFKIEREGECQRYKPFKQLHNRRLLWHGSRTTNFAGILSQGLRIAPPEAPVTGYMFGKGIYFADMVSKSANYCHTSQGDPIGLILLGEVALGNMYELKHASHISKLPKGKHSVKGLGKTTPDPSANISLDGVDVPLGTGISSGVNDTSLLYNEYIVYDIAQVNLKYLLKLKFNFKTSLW

Turning to `CNCc1ccc(-c2[nH]c3cc(F)cc4c3c2CCNC4=O)cc1` [AG014447], in data set [1], the “concentration in tumour biopsy homogenates, range” value is given as 5-110 ng/g tumour protein. Moreover, the “effect of TMZ on pharmacokinetics (interaction)” value in [2] (listed as AG-014447) is reported as “no evidence that TMZ has an effect”. For the same molecule, the “mean terminal half-life (CV%)” value in data set [2] (mean for the treated population) is 9.5 (50.4) hours.

Consider `CNCc1ccc(-c2[nH]c3cc(F)cc4c3c2CCNC4=O)cc1` [AG014699], for which, in the data set on PARP [3], the “xenograft PARP inhibition” value is listed as 50%. In addition, the “mean increase in Comet tail size at 24 h vs 4 h” value in data set [4] (Day 1, PARP inhibitory doses (12-18 mg/m^2) with TMZ, p=0.03) is recorded as 3%. Further, the “mean decrease in Comet tail size at 24 h vs 4 h” value in [4] (Day 1, lower doses (1-8 mg/m^2) with TMZ) came out at 8%. Besides, the “DNA single strand breaks (SSB)” value in data set [4] (all patients treated at PID) is “increases in DNA SSB”. For the same molecule, the “DNA damage in PBLs (Comet analysis)” value in data set [4] (patients treated with AG014699 and TMZ) is reported as “evidence of DNA damage in all patients”. In [5] (AG014699 18 mg/m^2/day given with TMZ 200 mg/m^2/day), the “dose limiting toxicity observed” value is reported as “Myelosuppression”. For the same molecule, the “DLTs and other grade 3/4 toxicity” value in data set [5] (Part 1 cohort 1, AG014699 1 mg/m^2 + TMZ 100 mg/m^2, 3 patients, 30 cycles) is “None”; in [5] (Part 1 cohort 2, AG014699 2 mg/m^2 + TMZ 100 mg/m^2, 4 patients, 11 cycles), “None”; in data set [5] (Part 1 cohort 3, AG014699 4 mg/m^2 + TMZ 100 mg/m^2, 4 patients, 20 cycles), “None”; in data set [5] (Part 1 cohort 4, AG014699 8 mg/m^2 + TMZ 100 mg/m^2, 4 patients, 5 cycles), “None”; in data set [5] (Part 1 cohort 5, AG014699 12 mg/m^2 + TMZ 100 mg/m^2, 3 patients, 11 cycles) it was “None”; in [5] (Part 2 cohort 6, AG014699 12 mg/m^2 + TMZ 135 mg/m^2, 3 patients, 6 cycles) it was “None”. In addition, the “DLTs and other grade 3/4 toxicity” value in data set [5] (Part 2 cohort 7, AG014699 12 mg/m^2 + TMZ 170 mg/m^2, 3 patients, 10 cycles) is listed as “None”; in data set [5] (Part 2 cohort 8, AG014699 12 mg/m^2 + TMZ 200 mg/m^2, 3 patients, 16 cycles), “None”. Besides, the Recommended dose in data set [5] (combination with temozolomide) was found to be 12 mg/m^2. For the same molecule, the “dose recommended for future studies” value in data set [5] worked out at 12 mg/m^2/day. Further, in [5] (part 2, PARP inhibitory dose of AG014699 with 200 mg/m^2 temozolomide), the DLT entry was “without DLT”. In addition, in data set [5] (patients, no toxic deaths), the “tolerability of the combination with temozolomide” value was “well tolerated”. Moreover, in [5] (patients, single agent), the “toxicity attributable to AG014699 alone” value was “No toxicity of any kind”. Further, the partial response rate with metastatic melanoma is 17%. For the same molecule, the “patients having stable disease for 6 months or more” value in the data set with metastatic melanoma was 17%. The “Mean tumor PARP inhibition” value at PARP [6] (at 5 hours) is reported as 92%. The “tumor PARP inhibition, range” value on PARP [6] (at 5 hours) is on record as 46 - 97%. Moreover, the “PARP inhibition in paired tumour biopsies” value on PARP [6] (part 2, all biopsies, 12 and 18 mg/m^2) is listed as > 50%. Also, the pharmacokinetic linearity entry in data set [2] (1-18 mg/m^2, 30 minute IV infusion) is “linear”. Moreover, in [2] (CYP2D6 genotype *4,*4 vs wild type/heterozygous), the “exposure (AUC0-24hr) in predicted extensive vs poor CYP2D6 metabolism” value is “similar”. Moreover, the “effect of TMZ on pharmacokinetics (interaction)” value in data set [2] is on record as “no interaction”. For the same molecule, the “t^1/2 mean” value in data set [2] (cohort 2, 699 dose 2 mg/m^2 (n=3), TMZ dose 100, day 1) was determined as 3.8 h; in data set [2] (cohort 2, 699 dose 2 mg/m^2 (n=3), TMZ dose 100, day 4), 8.0 h; in data set [2] (cohort 2, 699 dose 2 mg/m^2 (n=3), TMZ dose 100, day -7) it was 6.9 h; in data set [2] (cohort 3, 699 dose 4 mg/m^2 (n=3), TMZ dose 100, day 1), 10.6 h; in [2] (cohort 3, 699 dose 4 mg/m^2 (n=3), TMZ dose 100, day 4), 10.9 h; in data set [2] (cohort 3, 699 dose 4 mg/m^2 (n=3), TMZ dose 100, day -7), 23.2 h. Also, the “t^1/2 mean” value is 13.9 h in data set [2] (cohort 4, 699 dose 8 mg/m^2 (n=4), TMZ dose 100, day 1); 18.3 h in [2] (cohort 4, 699 dose 8 mg/m^2 (n=4), TMZ dose 100, day 4); 19.9 h in data set [2] (cohort 4, 699 dose 8 mg/m^2 (n=4), TMZ dose 100, day -7); 15.0 h in data set [2] (cohort 5-8, 699 dose 12 mg/m^2 (n=12), TMZ dose 100-200, day 1); 16.8 h in data set [2] (cohort 5-8, 699 dose 12 mg/m^2 (n=12), TMZ dose 100-200, day 4); 11.5 h in data set [2] (cohort 5-8, 699 dose 12 mg/m^2 (n=12), TMZ dose 100-200, day -7). For the same molecule, the “t^1/2 mean” value in data set [2] (cohort 9, 699 dose 18 mg/m^2 (n=6), TMZ dose 200, day 1) was found to be 16.0 h; in data set [2] (cohort 9, 699 dose 18 mg/m^2 (n=6), TMZ dose 200, day 4), 15.2 h; in data set [2] (cohort 9, 699 dose 18 mg/m^2 (n=6), TMZ dose 200, day -7), 13.1 h. In [2] (normalized for actual dose and for mg/m^2 dose (both cases)), the “inter-subject variability of normalized AUC0-24h” value was determined as 54%. Moreover, the “tumour response in patients with metastatic melanoma” value in the data set with advanced solid tumors (no prior chemotherapy for melanoma) was “one documented complete and one partial response”. In the data set with advanced solid tumors (previously treated with surgery and imatinib), the “tumour response in a patient with a desmoid tumour” value is listed as “a further partial response”. For the same molecule, the antitumour efficacy result in the data set with SW620 tumours is given as “cures were seen”. The “PBL PARP enzyme activity recovered, of baseline” value at PARP [7] (12 mg/m^2/day, cycle 1 day 8, 72 hours after the last dose) is listed as ~50%. Moreover, the “PARP inhibition in PBLs” value on PARP [7] (all AG014699 dose levels, at the end of infusion) is reported as > 90%. Also, the “inhibition of PBL PARP activity” value on PARP [7] (at PID 12 mg/m^2) is given as 74 -97%. Besides, the “PARP-inhibitory dose (PID)” value was 12 mg/m^2 on PARP [7] (based on PBL (surrogate tissue) PARP inhibition, with TMZ 100 mg/m^2 daily x 5) and 12 mg/m^2/day at PARP [7] (part 1, 5 dose levels, TMZ 100 mg/m^2/day). Also, the “recovery of PBL PARP activity over 24 hours” value at PARP [7] (doses above 8 mg/m^2) is recorded as “no recovery was observed”; at PARP [7] (lower dose levels), “recovery of enzyme activity over 24 hours”.

On to `Cn1nnc2c(C(N)=O)ncn2c1=O` [Temozolomide, reference compound], for which the Recommended dose in data set [5] (combination with AG014699) is 200 mg/m2. Moreover, the “dose recommended for future studies” value in [5] stood at 200 mg/m^2/day. Also, in data set [8] (TMZ 200 mg/m^2/day), the tolerability entry is listed as “well tolerated”. Moreover, the toxicity entry in data set [8] (TMZ 225 mg/m^2/day) is reported as “significant myelosuppression”.

These data come from article PMC2652879 (Clinical cancer research : an official journal of the …, 2008).
